ChEMBL document CHEMBL1133118 (J Med Chem, 2000)

Legend:
[1] = target: T1, Adenosine receptor A2a (Homo sapiens, UniProt P29274); experiment: Displacement of [3H]-SCH- 58261 from human adenosine A2A receptor expressed in CHO cells; range 1.70-2.10; type: cell-based
How it was run: (§1)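 Membranes from CHO cells stably expressing human A2A receptor, grown in DMEM/F12 without nucleosides, resuspended in 50 mM Tris HCl, 10 mM MgCl2, pH 7.4; 50 μg protein/assay. Competition with [3H]SCH 58261 at 6–8 or more compound concentrations, 60 min at 25 °C; nonspecific binding with 50 μM NECA. Filtration on GF/B filters, scintillation counting; n=3-6.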

[2] = target: Adenosine receptors; A2b & A3 (Homo sapiens) (UniProt P29275+P0DMS8); experiment: Ratio of binding affinity of human A2B receptor to that of human A3 receptor; type: protein assay
How it was run: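 Ki ratio, n=3-6, 6–8 concentrations. A2B in HEK-293 membranes (20 μg): 40 nM [3H]DPCPX, 50 mM Tris HCl, 10 mM MgCl2, 1 mM EDTA, 0.1 mM benzamidine pH 7.4, 2 IU/mL adenosine deaminase, 60 min at 25 °C, nonspecific with 100 μM NECA. A3 in CHO membranes (50 μg): 1 nM [3H]MRE3008-F20, 120 min at 4 °C.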

[3] = target: T2, Adenosine receptor A2b (Homo sapiens, UniProt P29275); experiment: Displacement of [3H]DPCPX from Adenosine A2b receptor expressed in […]; range 56-75; type: cell-based
T2 sequence (P29275 whole entry): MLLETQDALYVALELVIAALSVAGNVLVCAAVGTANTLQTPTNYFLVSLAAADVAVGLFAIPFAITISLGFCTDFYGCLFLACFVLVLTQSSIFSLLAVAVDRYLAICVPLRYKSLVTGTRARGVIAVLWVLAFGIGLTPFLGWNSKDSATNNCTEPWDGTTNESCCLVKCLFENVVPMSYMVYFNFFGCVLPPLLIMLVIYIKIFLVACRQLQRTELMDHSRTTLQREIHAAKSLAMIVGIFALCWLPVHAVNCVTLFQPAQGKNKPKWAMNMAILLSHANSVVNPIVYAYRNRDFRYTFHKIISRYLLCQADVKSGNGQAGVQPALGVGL

[4] = target: T3, Adenosine receptor A3 (Homo sapiens, UniProt P0DMS8); experiment: Displacement of [3H]MRE3008-F20 from human adenosine A3 receptor expressed in CHO cells; range 285-385; type: cell-based
T3 sequence (P0DMS8 whole entry): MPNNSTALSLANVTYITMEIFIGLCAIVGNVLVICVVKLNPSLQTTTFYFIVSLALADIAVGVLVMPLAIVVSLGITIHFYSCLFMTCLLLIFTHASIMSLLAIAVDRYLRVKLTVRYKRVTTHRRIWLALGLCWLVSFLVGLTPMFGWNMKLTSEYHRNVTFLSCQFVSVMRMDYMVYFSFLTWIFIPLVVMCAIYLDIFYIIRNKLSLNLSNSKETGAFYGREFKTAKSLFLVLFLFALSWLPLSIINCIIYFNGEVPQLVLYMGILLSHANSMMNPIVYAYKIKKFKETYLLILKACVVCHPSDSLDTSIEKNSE

[5] = target: T4, Adenosine receptor A3 (Homo sapiens) (UniProt P0DMS8); experiment: Percentage of blockade by 1 uM of the inhibition by 100 nM IB-MECA-inhibited cAMP accumulation in CHO cells expressing human adenosine A3 receptor.; type: functional, cell-based
T4 sequence (whole entry): T3 sequence (P0DMS8 whole entry)
How it was run: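 CHO cells stably expressing human A3 receptor; membranes in 50 mM Tris HCl, 10 mM MgCl2, 1 mM EDTA pH 7.4 with 5 μM GTP, 0.5 mM […] and 2.0 IU/mL adenosine deaminase. Preincubated 10 min at 37 °C, then IB-MECA (100 nM) and/or antagonist with 1 mM ATP and 10 μM forskolin for 10 min. Boiled 2 min. cAMP read by [3H]cAMP competition with adrenal binding protein.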

[6] = target: Adenosine receptors; A1 & A3 (Homo sapiens) (UniProt P30542+P0DMS8); experiment: Ratio of binding affinity of human A1 receptor to that of human A3 receptor; type: protein assay
How it was run: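 Ki ratio from displacement in CHO membranes, 6–8 concentrations, n=3-6, filtration counting. A1: 1 nM [3H]DPCPX, 50 μg protein, 120 min at 25 °C, nonspecific with 10 μM CHA. A3: 1 nM [3H]MRE3008-F20, 50 μg protein, Tris/10 mM MgCl2 pH 7.4, 120 min at 4 °C, nonspecific with 1 μM MRE3008-F20.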

[7] = target: T2, Adenosine receptor A2b; experiment: Displacement of [3H]DPCPX from Adenosine A2b receptor expressed in HEK-293 cells; range 81-101
[8] = target: T3, Adenosine receptor A3; experiment: Displacement of [3H]MRE3008-F20 from human adenosine A3 receptor expressed in CHO cells; range 7.2-8.9; type: cell-based
[9] = target: T5, Adenosine receptor A1 (Homo sapiens, UniProt P30542); experiment: Displacement of [3H]DPCPX from human adenosine A1 receptor expressed in CHO cells; range 269-326; type: cell-based
T5 sequence (P30542 whole entry): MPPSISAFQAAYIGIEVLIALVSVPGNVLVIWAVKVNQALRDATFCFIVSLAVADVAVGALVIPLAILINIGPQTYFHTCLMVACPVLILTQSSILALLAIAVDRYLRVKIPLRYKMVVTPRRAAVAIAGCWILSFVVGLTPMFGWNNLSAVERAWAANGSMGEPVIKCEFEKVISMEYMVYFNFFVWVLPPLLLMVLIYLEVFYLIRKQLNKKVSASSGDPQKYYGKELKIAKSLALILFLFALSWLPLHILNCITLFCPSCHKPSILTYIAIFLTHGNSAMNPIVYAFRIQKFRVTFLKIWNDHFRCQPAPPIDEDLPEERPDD

[10] = target: T3, Adenosine receptor A3; experiment: Inhibition of cAMP accumulation in CHO cells expressing human adenosine A3 receptor; range 2.9-6.0; type: functional, cell-based
[11] = target: T1, Adenosine receptor A2a; experiment: Displacement of [3H]-SCH- 58261 from human adenosine A2A receptor expressed in CHO cells; range 65-92; type: cell-based; how it was run: as §1
[12] = target: T2, Adenosine receptor A2b; experiment: Displacement of [3H]DPCPX from Adenosine A2b receptor expressed in […]; range 260-352; type: cell-based
[13] = target: T4, Adenosine receptor A3 (Homo sapiens); settings: CHO, 1 uM
[14] = target: T3, Adenosine receptor A3; experiment: Displacement of [3H]MRE3008-F20 from human adenosine A3 receptor expressed in CHO cells; range 0.27-0.34; type: cell-based
[15] = target: T2, Adenosine receptor A2b; experiment: Displacement of [3H]DPCPX from Adenosine A2b receptor expressed in CHO cells; range 45-64; type: cell-based; settings: in the assay text read “HEK-293 cells” for “CHO cells”
How it was run: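 Human recombinant A2B receptor was expressed in HEK-293 cell membranes (20 μg protein). Incubated with 40 nM [3H]DPCPX in 50 mM Tris HCl, 10 mM MgCl2, 1 mM EDTA, 0.1 mM benzamidine, pH 7.4, with 2 IU/mL adenosine deaminase, at least 6–8 test concentrations, 60 min, 25 °C. Nonspecific binding was taken with 100 μM NECA; n=3-6.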

[16] = target: T1, Adenosine receptor A2a; experiment: Displacement of [3H]-SCH- 58261 from human adenosine A2A receptor expressed in CHO cells; range 47-78; type: cell-based; how it was run: as §1
[17] = target: T3, Adenosine receptor A3; experiment: Displacement of [3H]MRE3008-F20 from human adenosine A3 receptor expressed in CHO cells; range 23-40; type: cell-based
[18] = target: T4, Adenosine receptor A3 (Homo sapiens); settings: CHO, 1 uM; remark: listed apart in the source
[19] = target: T5, Adenosine receptor A1; experiment: Displacement of [3H]DPCPX from human adenosine A1 receptor expressed in CHO cells; range 149-204; type: cell-based
[20] = target: T1, Adenosine receptor A2a; experiment: Displacement of [3H]-SCH- 58261 from human adenosine A2A receptor expressed in CHO cells; range 1024-1396; type: cell-based
[21] = target: T3, Adenosine receptor A3; experiment: biochemical
[22] = target: T2, Adenosine receptor A2b; experiment: Displacement of [3H]DPCPX from Adenosine A2b receptor expressed in […]; range 157-268; type: cell-based
[23] = target: T5, Adenosine receptor A1; experiment: Displacement of [3H]DPCPX from human adenosine A1 receptor expressed in CHO cells; range 323-378; type: cell-based
[24] = target: T3, Adenosine receptor A3; experiment: Inhibition of cAMP accumulation in CHO cells expressing human adenosine A3 receptor; range 2.8-8.1; type: functional, cell-based
[25] = target: T4, Adenosine receptor A3 (Homo sapiens); settings: CHO, 1 uM; remark: listed apart in the source
[26] = target: T2, Adenosine receptor A2b; experiment: Displacement of [3H]DPCPX from Adenosine A2b receptor expressed in CHO cells; type: cell-based
[27] = target: T5, Adenosine receptor A1; experiment: Tested for inhibitory activity against human adenosine A1 receptor by displacement of [3H]DPCPX expressed in CHO cells; value ranges from 2362-2575; type: cell-based
[28] = target: T1, Adenosine receptor A2a; experiment: Displacement of [3H]-SCH- 58261 from human adenosine A2A receptor expressed in CHO cells; range 2826-3761; type: cell-based
[29] = target: T3, Adenosine receptor A3; experiment: biochemical; remark: listed apart in the source

T1 sequence (P29274 whole entry): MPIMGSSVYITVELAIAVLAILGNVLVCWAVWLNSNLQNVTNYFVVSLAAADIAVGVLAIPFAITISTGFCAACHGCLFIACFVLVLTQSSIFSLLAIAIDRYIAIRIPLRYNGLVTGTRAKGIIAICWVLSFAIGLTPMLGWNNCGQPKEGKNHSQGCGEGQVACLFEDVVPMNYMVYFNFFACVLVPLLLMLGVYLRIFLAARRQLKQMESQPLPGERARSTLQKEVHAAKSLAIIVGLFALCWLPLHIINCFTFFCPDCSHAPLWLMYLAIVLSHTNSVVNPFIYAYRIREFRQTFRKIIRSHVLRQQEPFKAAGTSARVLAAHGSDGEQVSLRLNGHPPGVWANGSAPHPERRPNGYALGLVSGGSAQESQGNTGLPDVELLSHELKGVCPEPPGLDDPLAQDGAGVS

`CCn1cc2c(nc(N)n3nc(-c4ccco4)nc23)n1` gave a Ki [1] of 1.95 nM, a Ratio [2] of 0.19 and a Ki [3] of 65 nM. For the same compound, the Ki [4] was 331 nM, the inhibition [5] was 25% and the Ratio [6] was 0.015.
For `O=C(Nc1cccc(Cl)c1)Nc1nc2nn(CCc3ccccc3)cc2c2nc(-c3ccco3)nn12`, the Ki [7] was 90 nM, the Ki [8] was 8 nM and the Ratio [2] was 11.2. For the same compound, the inhibition [5] was 58% and the Ratio [6] was 6.3.
For `CCCCn1cc2c(nc(NC(=O)Nc3ccc(OC)cc3)n3nc(-c4ccco4)nc23)n1`, the Ki [9] was 296 nM, the IC50 [10] was 4.1 nM and the Ki [11] was 80 nM. It also gave a Ki [12] of 303 nM, a Ratio [2] of 946 and a Ratio [6] of 925. It also gave an inhibition [13] of 93% and a Ki [14] of 0.32 nM.
In the case of `COc1ccc(NC(=O)Nc2nc3nn(CCC(C)C)cc3c3nc(-c4ccco4)nn23)cc1`, the Ki [15] is reported as 54 nM, the Ki [16] is reported as 65 nM and the Ki [17] is reported as 30 nM. It also gave a Ratio [2] of 1.8, an inhibition [18] of 48% and a Ratio [6] of 5.8. It also gave a Ki [19] of 175 nM.
In the case of `Cn1cc2c(nc(NC(=O)Nc3cccc(Cl)c3)n3nc(-c4ccco4)nc23)n1`, the Ki [20] is reported as 1200 nM, the Ratio [2] is reported as 512 and the Ki [21] is reported as 0.4 nM. For the same compound, the Ratio [6] was 875, the Ki [22] was 205 nM and the Ki [23] was 350 nM. For the same compound, the IC50 [24] was 4.8 nM and the inhibition [25] was 92%.
Compound `COc1ccc(NC(=O)Nc2nc3nn(CCc4cccc5ccccc45)cc3c3nc(-c4ccco4)nn23)cc1` has a Ki [26] of over 10 µM, a Ki [27] of 2470 nM and a Ki [28] of 3.26 µM. For the same compound, the Ratio [2] was over 625, the Ki [29] was 16 nM and the inhibition [5] was 52%. It also gave a Ratio [6] of 154.
